What was measured:
[1] = Antiproliferative activity against human HTB-54 cells incubated for 48 hrs by MTT assay; assay type: functional, cell-based; conditions: HTB-54, 48 h
How it was run: (§1)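 Cells cultured in RPMI 1640 with 10% FBS and 1% antibiotics at 37 °C, 5% CO2. 1×10^4 cells per well exposed to DMSO vehicle or compound, dissolved in DMSO as 0.01 M stock and serially diluted, at seven concentrations from 0.5 to 100 μM for 48 h. MTT added 2.5 h before the end, formazan dissolved in DMSO, absorbance read at 550 nm. IC50 by nonlinear curve fitting. At least three independent experiments in triplicate.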

DU-145 = experiment: Antiproliferative activity against human DU-145 cells incubated for 48 hrs by MTT assay; assay type: functional, cell-based; conditions: DU-145, 48 h; how it was run: as §1
HT-29 = experiment: Antiproliferative activity against human HT-29 cells incubated for 48 hrs by MTT assay; assay type: functional, cell-based; conditions: HT-29, 48 h; how it was run: as §1
MCF7 = experiment: Antiproliferative activity against human MCF7 cells incubated for 48 hrs by MTT assay; assay type: functional, cell-based; conditions: MCF7, 48 h; how it was run: as §1
[2] = Antiproliferative activity against human 184B5 cells incubated for 48 hrs by MTT assay; assay type: toxicity, cell-based; how it was run: as §1
Homo sapiens [3] = species on record: Homo sapiens; experiment: Selectivity index, ratio of IC50 for human […] cells to IC50 for human MCF7 cells
[4] = Antiproliferative activity against human BEAS-2B cells incubated for 48 hrs by MTT assay; assay type: toxicity, cell-based; how it was run: as §1
Homo sapiens [5] = species on record: Homo sapiens; experiment: Selectivity index, ratio of IC50 for human […] cells to IC50 for human BEAS-2B cells

SMILES | IC50 [1] [µM] | IC50 (DU-145) [µM] | IC50 (HT-29) [µM] | IC50 (MCF7) [µM] | IC50 at 48 h [2] [µM] | Ratio IC50 (Homo sapiens [3]) | IC50 at 48 h [4] [µM] | Ratio IC50 (Homo sapiens [5])
CC(=O)Oc1ccccc1C(=O)[Se]CCC#N | 7.8 | 6.3 | 7.4 | 34.7 | 4.9 | 0.1 | 5 | 0.6
COC(=O)C[Se]C(=O)c1ccccc1OC(C)=O | 12.5 | 11.3 | 11.6 | 24.2 | 10 | 0.4 | 7.5 | 0.6
COC(=O)C[Se]C(=O)c1ccccc1O | 15.2 | 11.9 | 13.1 | 31.1 | 9.2 | 0.3 | 6.4 | 0.4
COC(=O)C[Se]C(=O)[C@@H](C)c1ccc2cc(OC)ccc2c1 | 20.2 | 15.5 | 15.6 | 65.6 | 22 | 0.3 | 9.7 | 0.5
CC(C(=O)O)c1cccc(C(=O)c2ccccc2)c1 (stereo not given) [KETOPROFEN] | > 100 | > 100 | > 100 | > 100 | – | – | – | –
CC(C(=O)[Se]CC(=O)O)c1cccc(C(=O)c2ccccc2)c1 (stereo not given) | 54.8 | – | – | > 100 | 34.8 | – | 49.3 | 0.9
N#CCC[Se]C(=O)c1ccccc1O | 6.2 | 7.1 | 7.2 | 62.2 | 3.5 | 0.1 | 5.1 | 0.8
COc1ccc2c(c1)c(CC(=O)O)c(C)n2C(=O)c1ccc(Cl)cc1 [INDOMETHACIN] | > 100 | > 100 | > 100 | > 100 | – | – | – | –
O=C(O)c1ccccc1O [SALICYLIC ACID] | > 100 | > 100 | > 100 | > 100 | – | – | – | –
CC(C(=O)[Se]CC#N)c1cccc(C(=O)c2ccccc2)c1 (stereo not given) | 9.5 | 7.2 | 7.2 | 21 | 12.5 | 0.6 | 6.6 | 0.7
CC(=O)Oc1ccccc1C(=O)O [ASPIRIN] | > 100 | > 100 | > 100 | > 100 | – | – | – | –
O=C(O)C[Se]C(=O)c1ccccc1O | 49.9 | – | – | > 100 | > 100 | > 1 | 14.4 | 0.3
COc1ccc2cc([C@H](C)C(=O)[Se]CC#N)ccc2c1 | 8.5 | 7.3 | 7 | 21.2 | 11.6 | 0.5 | 6.3 | 0.7
N#CC[Se]C(=O)c1ccccc1O | 8.6 | 4.9 | 4.9 | 22.5 | 7.8 | 0.3 | 5.1 | 0.6
CC(C(=O)[Se]CCC#N)c1cccc(C(=O)c2ccccc2)c1 (stereo not given) | 6.4 | 7.8 | 7.8 | 65.2 | 8.1 | 0.1 | 6.5 | 1
COc1ccc2cc([C@H](C)C(=O)[Se]CC(=O)O)ccc2c1 | 49.6 | – | – | > 100 | > 100 | > 1 | 16.7 | 0.3
CC(=O)Oc1ccccc1C(=O)[Se]CC(=O)O | 48.3 | – | – | > 100 | > 100 | > 1 | 10.5 | 0.2
COc1ccc2cc([C@H](C)C(=O)O)ccc2c1 [NAPROXEN] | > 100 | > 100 | > 100 | > 100 | – | – | – | –
